Assay results taken from ChEMBL document CHEMBL5357072, “Structural Modification of Noscapine via Photoredox/Nickel Dual Catalysis for the Discovery of S-Phase Arresting Agents” (ACS Med Chem Lett, 2024).

Test system: NB-4
Assay: Antiproliferative activity against human NB4 cells assessed as cell growth inhibition at 10 uM incubated for 48 hrs by CCK8 assay relative to control
Format: functional
Settings: read-out: GI
Method in brief: (§1)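 Single-concentration screen of six cancer cell lines. Cells were exposed to 10 μM compound and growth was measured by CCK-8 assay. Results are reported as inhibition rate at 10 μM.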

| Structure (SMILES) | inhibition of growth at 10 µM [%] |
| --- | --- |
| COc1ccc2c(c1OC)C(=O)O[C@@H]2[C@H]1c2c(c(C3CC3)c3c(c2OC)OCO3)CCN1C(=O)OC(C)(C)C | 7.63 |
| COc1ccc2c(c1OC)C(=O)O[C@@H]2[C@H]1c2c(c(C3CCOCC3)c3c(c2OC)OCO3)CCN1C(=O)OC(C)(C)C | 4.36 |
| COc1ccc2c(c1OC)C(=O)O[C@@H]2[C@H]1c2c(c(CC3CCOCC3)c3c(c2OC)OCO3)CCN1C(=O)OC(C)(C)C | 4.77 |
| COc1ccc2c(c1OC)C(=O)O[C@@H]2[C@H]1c2c(c(CCCCCC#N)c3c(c2OC)OCO3)CCN1C(=O)OC(C)(C)C | 14.1 |
| COc1ccc2c(c1OC)C(=O)O[C@@H]2[C@H]1c2c(c(C3CC4CCC3C4)c3c(c2OC)OCO3)CCN1C(=O)OC(C)(C)C (stereo partly specified) | 15 |
| COc1ccc2c(c1OC)C(=O)O[C@@H]2[C@H]1c2c(c(CC3CCCO3)c3c(c2OC)OCO3)CCN1C(=O)OC(C)(C)C (stereo partly specified) | 7.48 |

Test system: MOLM-13
Assay: Antiproliferative activity against human MOLM-13 cells assessed as cell growth inhibition at 10 uM incubated for 48 hrs by CCK8 assay relative to control
Format: functional
Settings: read-out: GI
Method in brief: as §1

| Structure (SMILES) | inhibition of growth at 10 µM [%] |
| --- | --- |
| COc1ccc2c(c1OC)C(=O)O[C@@H]2[C@H]1c2c(c(C3CC3)c3c(c2OC)OCO3)CCN1C(=O)OC(C)(C)C | 19.5 |
| COc1ccc2c(c1OC)C(=O)O[C@@H]2[C@H]1c2c(c(C3CCOCC3)c3c(c2OC)OCO3)CCN1C(=O)OC(C)(C)C | 36.8 |
| COc1ccc2c(c1OC)C(=O)O[C@@H]2[C@H]1c2c(c(CC3CCOCC3)c3c(c2OC)OCO3)CCN1C(=O)OC(C)(C)C | 48.4 |
| COc1ccc2c(c1OC)C(=O)O[C@@H]2[C@H]1c2c(c(CCCCCC#N)c3c(c2OC)OCO3)CCN1C(=O)OC(C)(C)C | 46.3 |
| COc1ccc2c(c1OC)C(=O)O[C@@H]2[C@H]1c2c(c(C3CC4CCC3C4)c3c(c2OC)OCO3)CCN1C(=O)OC(C)(C)C (stereo partly specified) | 48.6 |
| COc1ccc2c(c1OC)C(=O)O[C@@H]2[C@H]1c2c(c(CC3CCCO3)c3c(c2OC)OCO3)CCN1C(=O)OC(C)(C)C (stereo partly specified) | 44.9 |

Test system: JeKo-1
Assay: Antiproliferative activity against human JeKo-1 cells assessed as cell growth inhibition at 10 uM incubated for 48 hrs by CCK8 assay relative to control
Format: functional
Settings: read-out: GI
Method in brief: as §1

| Structure (SMILES) | inhibition of growth at 10 µM [%] |
| --- | --- |
| COc1ccc2c(c1OC)C(=O)O[C@@H]2[C@H]1c2c(c(C3CC3)c3c(c2OC)OCO3)CCN1C(=O)OC(C)(C)C | 6.87 |
| COc1ccc2c(c1OC)C(=O)O[C@@H]2[C@H]1c2c(c(C3CCOCC3)c3c(c2OC)OCO3)CCN1C(=O)OC(C)(C)C | 12 |
| COc1ccc2c(c1OC)C(=O)O[C@@H]2[C@H]1c2c(c(CC3CCOCC3)c3c(c2OC)OCO3)CCN1C(=O)OC(C)(C)C | 20.4 |
| COc1ccc2c(c1OC)C(=O)O[C@@H]2[C@H]1c2c(c(CCCCCC#N)c3c(c2OC)OCO3)CCN1C(=O)OC(C)(C)C | 19.9 |
| COc1ccc2c(c1OC)C(=O)O[C@@H]2[C@H]1c2c(c(C3CC4CCC3C4)c3c(c2OC)OCO3)CCN1C(=O)OC(C)(C)C (stereo partly specified) | < 5 |
| COc1ccc2c(c1OC)C(=O)O[C@@H]2[C@H]1c2c(c(CC3CCCO3)c3c(c2OC)OCO3)CCN1C(=O)OC(C)(C)C (stereo partly specified) | 15.6 |

Test system: A549
Assay: Antiproliferative activity against human A549 cells assessed as cell growth inhibition at 10 uM incubated for 48 hrs by CCK8 assay relative to control
Format: functional
Settings: read-out: GI
Method in brief: as §1

| Structure (SMILES) | inhibition of growth at 10 µM [%] |
| --- | --- |
| COc1ccc2c(c1OC)C(=O)O[C@@H]2[C@H]1c2c(c(C3CC3)c3c(c2OC)OCO3)CCN1C(=O)OC(C)(C)C | < 5 |
| COc1ccc2c(c1OC)C(=O)O[C@@H]2[C@H]1c2c(c(C3CCOCC3)c3c(c2OC)OCO3)CCN1C(=O)OC(C)(C)C | < 5 |
| COc1ccc2c(c1OC)C(=O)O[C@@H]2[C@H]1c2c(c(CC3CCOCC3)c3c(c2OC)OCO3)CCN1C(=O)OC(C)(C)C | < 5 |
| COc1ccc2c(c1OC)C(=O)O[C@@H]2[C@H]1c2c(c(CCCCCC#N)c3c(c2OC)OCO3)CCN1C(=O)OC(C)(C)C | < 5 |
| COc1ccc2c(c1OC)C(=O)O[C@@H]2[C@H]1c2c(c(C3CC4CCC3C4)c3c(c2OC)OCO3)CCN1C(=O)OC(C)(C)C (stereo partly specified) | < 5 |
| COc1ccc2c(c1OC)C(=O)O[C@@H]2[C@H]1c2c(c(CC3CCCO3)c3c(c2OC)OCO3)CCN1C(=O)OC(C)(C)C (stereo partly specified) | < 5 |

Test system: HeLa
Assay: Antiproliferative activity against human HeLa cells assessed as cell growth inhibition at 10 uM incubated for 48 hrs by CCK8 assay relative to control
Format: functional
Settings: read-out: GI
Method in brief: as §1

| Structure (SMILES) | inhibition of growth at 10 µM [%] |
| --- | --- |
| COc1ccc2c(c1OC)C(=O)O[C@@H]2[C@H]1c2c(c(C3CC3)c3c(c2OC)OCO3)CCN1C(=O)OC(C)(C)C | < 5 |
| COc1ccc2c(c1OC)C(=O)O[C@@H]2[C@H]1c2c(c(C3CCOCC3)c3c(c2OC)OCO3)CCN1C(=O)OC(C)(C)C | < 5 |
| COc1ccc2c(c1OC)C(=O)O[C@@H]2[C@H]1c2c(c(CC3CCOCC3)c3c(c2OC)OCO3)CCN1C(=O)OC(C)(C)C | 23 |
| COc1ccc2c(c1OC)C(=O)O[C@@H]2[C@H]1c2c(c(CCCCCC#N)c3c(c2OC)OCO3)CCN1C(=O)OC(C)(C)C | 16.1 |
| COc1ccc2c(c1OC)C(=O)O[C@@H]2[C@H]1c2c(c(C3CC4CCC3C4)c3c(c2OC)OCO3)CCN1C(=O)OC(C)(C)C (stereo partly specified) | < 5 |
| COc1ccc2c(c1OC)C(=O)O[C@@H]2[C@H]1c2c(c(CC3CCCO3)c3c(c2OC)OCO3)CCN1C(=O)OC(C)(C)C (stereo partly specified) | 24.7 |

Test system: U-251
Assay: Antiproliferative activity against human U-251 cells assessed as cell growth inhibition at 10 uM incubated for 48 hrs by CCK8 assay relative to control
Format: functional
Settings: read-out: GI
Method in brief: as §1

| Structure (SMILES) | inhibition of growth at 10 µM [%] |
| --- | --- |
| COc1ccc2c(c1OC)C(=O)O[C@@H]2[C@H]1c2c(c(C3CC3)c3c(c2OC)OCO3)CCN1C(=O)OC(C)(C)C | < 5 |
| COc1ccc2c(c1OC)C(=O)O[C@@H]2[C@H]1c2c(c(C3CCOCC3)c3c(c2OC)OCO3)CCN1C(=O)OC(C)(C)C | < 5 |
| COc1ccc2c(c1OC)C(=O)O[C@@H]2[C@H]1c2c(c(CC3CCOCC3)c3c(c2OC)OCO3)CCN1C(=O)OC(C)(C)C | 13.2 |
| COc1ccc2c(c1OC)C(=O)O[C@@H]2[C@H]1c2c(c(CCCCCC#N)c3c(c2OC)OCO3)CCN1C(=O)OC(C)(C)C | 19.1 |
| COc1ccc2c(c1OC)C(=O)O[C@@H]2[C@H]1c2c(c(C3CC4CCC3C4)c3c(c2OC)OCO3)CCN1C(=O)OC(C)(C)C (stereo partly specified) | < 5 |
| COc1ccc2c(c1OC)C(=O)O[C@@H]2[C@H]1c2c(c(CC3CCCO3)c3c(c2OC)OCO3)CCN1C(=O)OC(C)(C)C (stereo partly specified) | 29.8 |
